# Experimental data from ChEMBL document CHEMBL1152208, “The discovery of biaryl carboxamides as novel small molecule agonists of the motilin receptor” (Bioorg Med Chem Lett, 2008).
# Assays:
# Motilin receptor [1] = molecular target: T1, Motilin receptor (Homo sapiens, UniProt O43193); experiment: Agonist activity at human recombinant motilin receptor expressed in HEK293 cells by FLIPR assay; type: functional, cell-based
# In short: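 HEK293 cells stably expressing human motilin receptor, seeded on poly-lysine plates 24 h before assay. Loaded with Fluo-4-AM (final) and 1 mM probenecid (final) in HEPES-buffered saline with 0.1% BSA for 1 h at 25 °C, washed, rested 20 min at 25 °C. Fluorescence change followed for 2 min after compound addition. Peak change over baseline was fitted with a 4-parameter logistic to give pEC50. Mean of at least three independent experiments (n = 2 for some).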
# Cytochrome P450 3A4 [2] = molecular target: T2, Cytochrome P450 3A4 (Homo sapiens, UniProt P08684); experiment: Inhibition of CYP3A4 using diethoxyfluorescein substrate; type: ADME
# Cytochrome P450 3A4 [3] = molecular target: T2, Cytochrome P450 3A4; experiment: Inhibition of CYP3A4 using phenyl-piperazinyl-methyl-benzyl-resofurin substrate; type: ADME
# Liver microsomes [4] = experiment: Intrinsic clearance in human liver microsome; type: ADME
# Liver microsomes [5] = experiment: Intrinsic clearance in rat liver microsome; type: ADME
# Cytochrome P450 1A2 = molecular target: T3, Cytochrome P450 1A2 (Homo sapiens, UniProt P05177); experiment: Inhibition of CYP1A2; type: ADME
# T3 sequence (P05177 whole entry): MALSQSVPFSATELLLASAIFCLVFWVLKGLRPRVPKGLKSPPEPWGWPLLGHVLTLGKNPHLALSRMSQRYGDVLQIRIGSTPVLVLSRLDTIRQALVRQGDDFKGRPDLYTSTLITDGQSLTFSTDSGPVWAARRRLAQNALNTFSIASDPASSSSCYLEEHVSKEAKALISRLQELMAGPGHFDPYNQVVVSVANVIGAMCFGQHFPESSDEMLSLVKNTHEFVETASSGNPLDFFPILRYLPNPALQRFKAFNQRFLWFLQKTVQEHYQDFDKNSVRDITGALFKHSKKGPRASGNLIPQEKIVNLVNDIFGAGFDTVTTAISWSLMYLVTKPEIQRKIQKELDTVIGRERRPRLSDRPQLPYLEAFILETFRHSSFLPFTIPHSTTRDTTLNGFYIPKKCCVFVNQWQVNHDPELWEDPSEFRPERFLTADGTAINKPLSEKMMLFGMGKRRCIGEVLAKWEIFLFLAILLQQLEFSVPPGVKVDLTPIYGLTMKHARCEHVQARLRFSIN
# Cytochrome P450 2C9 = Cytochrome P450 2C9 (Homo sapiens, UniProt P11712); experiment: Inhibition of CYP2C9; type: ADME
# Cytochrome P450 2C19 = Cytochrome P450 2C19 (Homo sapiens, UniProt P33261); experiment: Inhibition of CYP2C19; type: ADME
# Cytochrome P450 2D6 = Cytochrome P450 2D6 (Homo sapiens, UniProt P10635); experiment: Inhibition of CYP2D6; type: ADME
# [6] = molecular target: Growth hormone secretagogue receptor type 1 (Homo sapiens, UniProt Q92847); experiment: Inhibition of human Ghrelin receptor
# [7] = Distribution coefficient, log D at pH 7.4; type: physicochemical; conditions: octanol/water
# [8] = Clearance in rat; type: ADME, organism-based; conditions: in vivo
# [9] = Oral bioavailability in rat; type: ADME, organism-based; conditions: in vivo
# Stomach [10] = experiment: Potentiation of electrical field stimulation-induced contraction in New Zealand white rabbit gastric antrum at 3 uM; type: functional; conditions: Oryctolagus cuniculus
# Stomach [11] = experiment: Potentiation of electrical field stimulation-induced contraction in New Zealand white rabbit gastric antrum at 0.3 uM; type: functional; conditions: Oryctolagus cuniculus
# Stomach [12] = experiment: Potentiation of electrical field stimulation-induced contraction in New Zealand white rabbit gastric antrum at 1.5 uM; type: functional; conditions: Oryctolagus cuniculus
# [13] = Aqueous solubility of the compound; type: physicochemical
# [14] = molecular target: Voltage-gated inwardly rectifying potassium channel KCNH2 (Homo sapiens, UniProt Q12809); experiment: Inhibition of human ERG binding
# [15] = Clearance in dog; type: ADME, organism-based, Canis lupus familiaris; conditions: in vivo
# [16] = Oral bioavailability in dog; type: ADME, organism-based, Canis lupus familiaris; conditions: in vivo
# Stomach [17] = experiment: Potentiation of electrical field stimulation-induced contraction in New Zealand white rabbit gastric antrum at 10 uM; type: functional; conditions: Oryctolagus cuniculus
# Stomach [18] = experiment: Potentiation of electrical field stimulation-induced contraction in New Zealand white rabbit gastric antrum at 1 uM; type: functional; conditions: Oryctolagus cuniculus
# Motilin receptor [19] = molecular target: T1, Motilin receptor; experiment: Agonist activity at human recombinant motilin receptor expressed in CHO cells by FLIPR assay; type: functional, cell-based
# T2 sequence (P08684 whole entry): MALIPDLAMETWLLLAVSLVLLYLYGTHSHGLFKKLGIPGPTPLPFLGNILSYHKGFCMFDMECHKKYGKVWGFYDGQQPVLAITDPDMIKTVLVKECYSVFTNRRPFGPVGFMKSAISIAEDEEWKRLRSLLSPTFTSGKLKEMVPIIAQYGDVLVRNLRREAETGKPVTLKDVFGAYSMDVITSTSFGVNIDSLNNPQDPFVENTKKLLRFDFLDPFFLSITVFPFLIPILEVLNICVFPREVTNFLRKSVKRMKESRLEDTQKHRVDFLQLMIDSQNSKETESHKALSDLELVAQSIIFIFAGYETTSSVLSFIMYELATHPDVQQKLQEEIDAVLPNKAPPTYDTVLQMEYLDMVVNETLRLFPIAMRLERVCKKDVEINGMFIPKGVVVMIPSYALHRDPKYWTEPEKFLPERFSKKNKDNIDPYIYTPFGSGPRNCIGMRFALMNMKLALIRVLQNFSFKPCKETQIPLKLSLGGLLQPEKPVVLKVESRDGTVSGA
# T1 sequence (O43193 whole entry): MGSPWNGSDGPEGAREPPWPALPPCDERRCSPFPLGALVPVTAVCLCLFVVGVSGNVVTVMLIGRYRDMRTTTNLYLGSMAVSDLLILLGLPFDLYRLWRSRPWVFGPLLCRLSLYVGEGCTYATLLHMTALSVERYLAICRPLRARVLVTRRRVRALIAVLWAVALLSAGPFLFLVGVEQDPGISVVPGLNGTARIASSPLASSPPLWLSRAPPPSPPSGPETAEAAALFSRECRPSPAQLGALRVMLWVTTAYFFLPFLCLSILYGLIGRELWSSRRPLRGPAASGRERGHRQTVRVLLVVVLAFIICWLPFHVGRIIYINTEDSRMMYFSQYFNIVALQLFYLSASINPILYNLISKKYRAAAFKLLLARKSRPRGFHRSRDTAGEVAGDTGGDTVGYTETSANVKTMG
# Chain of Cytochrome P450 2C19 (P33261 whole entry): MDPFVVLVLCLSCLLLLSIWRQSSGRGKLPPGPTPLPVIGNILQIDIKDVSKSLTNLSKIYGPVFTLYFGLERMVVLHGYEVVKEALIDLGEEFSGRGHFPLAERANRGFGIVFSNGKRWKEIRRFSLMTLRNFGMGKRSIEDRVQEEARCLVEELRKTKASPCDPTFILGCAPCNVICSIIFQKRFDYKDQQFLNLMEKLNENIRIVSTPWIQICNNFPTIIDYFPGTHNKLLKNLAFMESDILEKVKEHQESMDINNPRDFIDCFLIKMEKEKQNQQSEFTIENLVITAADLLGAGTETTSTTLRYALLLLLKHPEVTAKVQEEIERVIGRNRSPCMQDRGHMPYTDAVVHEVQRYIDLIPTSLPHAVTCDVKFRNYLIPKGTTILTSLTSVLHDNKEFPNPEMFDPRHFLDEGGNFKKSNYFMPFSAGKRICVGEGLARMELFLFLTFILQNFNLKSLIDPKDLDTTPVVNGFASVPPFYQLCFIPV
# Chain of Growth hormone secretagogue receptor type 1 (Q92847 whole entry): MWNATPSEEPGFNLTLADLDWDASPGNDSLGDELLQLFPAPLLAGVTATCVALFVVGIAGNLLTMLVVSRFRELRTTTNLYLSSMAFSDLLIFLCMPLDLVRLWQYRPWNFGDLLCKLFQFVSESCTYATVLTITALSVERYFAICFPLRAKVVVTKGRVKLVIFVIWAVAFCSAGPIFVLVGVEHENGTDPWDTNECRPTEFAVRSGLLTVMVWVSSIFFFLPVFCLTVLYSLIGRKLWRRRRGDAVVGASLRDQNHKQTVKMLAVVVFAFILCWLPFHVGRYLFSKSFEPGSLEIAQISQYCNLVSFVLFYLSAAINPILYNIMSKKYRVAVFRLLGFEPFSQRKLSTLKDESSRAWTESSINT
# Chain of Cytochrome P450 2D6 (P10635 whole entry): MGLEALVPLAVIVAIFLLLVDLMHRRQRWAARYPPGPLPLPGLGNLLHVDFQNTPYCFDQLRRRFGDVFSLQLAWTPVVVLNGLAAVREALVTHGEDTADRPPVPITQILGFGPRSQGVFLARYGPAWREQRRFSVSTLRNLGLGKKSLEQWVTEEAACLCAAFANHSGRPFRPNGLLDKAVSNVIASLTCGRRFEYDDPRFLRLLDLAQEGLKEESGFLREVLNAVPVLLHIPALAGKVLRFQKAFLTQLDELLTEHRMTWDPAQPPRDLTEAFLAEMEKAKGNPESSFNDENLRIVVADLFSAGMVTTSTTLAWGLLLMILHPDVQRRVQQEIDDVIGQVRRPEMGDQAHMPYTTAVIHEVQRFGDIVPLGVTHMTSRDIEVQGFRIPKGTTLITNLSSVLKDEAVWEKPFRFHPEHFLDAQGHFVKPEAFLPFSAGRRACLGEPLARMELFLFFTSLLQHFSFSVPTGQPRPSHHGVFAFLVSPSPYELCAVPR
# Chain of Cytochrome P450 2C9 (P11712 whole entry): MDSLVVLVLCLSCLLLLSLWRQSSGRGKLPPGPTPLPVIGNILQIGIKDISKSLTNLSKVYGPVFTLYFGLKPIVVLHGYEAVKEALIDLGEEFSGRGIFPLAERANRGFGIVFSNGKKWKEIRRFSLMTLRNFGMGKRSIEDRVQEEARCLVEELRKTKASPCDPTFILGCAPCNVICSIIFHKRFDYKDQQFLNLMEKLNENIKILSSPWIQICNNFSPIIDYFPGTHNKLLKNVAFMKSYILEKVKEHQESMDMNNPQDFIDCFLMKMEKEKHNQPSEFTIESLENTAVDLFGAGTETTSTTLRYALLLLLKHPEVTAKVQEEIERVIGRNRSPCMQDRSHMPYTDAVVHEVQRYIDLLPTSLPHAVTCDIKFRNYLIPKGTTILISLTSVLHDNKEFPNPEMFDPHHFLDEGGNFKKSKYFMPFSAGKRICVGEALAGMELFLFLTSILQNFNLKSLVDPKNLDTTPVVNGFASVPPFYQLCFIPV
# Chain of Voltage-gated inwardly rectifying potassium channel KCNH2 (Q12809 whole entry): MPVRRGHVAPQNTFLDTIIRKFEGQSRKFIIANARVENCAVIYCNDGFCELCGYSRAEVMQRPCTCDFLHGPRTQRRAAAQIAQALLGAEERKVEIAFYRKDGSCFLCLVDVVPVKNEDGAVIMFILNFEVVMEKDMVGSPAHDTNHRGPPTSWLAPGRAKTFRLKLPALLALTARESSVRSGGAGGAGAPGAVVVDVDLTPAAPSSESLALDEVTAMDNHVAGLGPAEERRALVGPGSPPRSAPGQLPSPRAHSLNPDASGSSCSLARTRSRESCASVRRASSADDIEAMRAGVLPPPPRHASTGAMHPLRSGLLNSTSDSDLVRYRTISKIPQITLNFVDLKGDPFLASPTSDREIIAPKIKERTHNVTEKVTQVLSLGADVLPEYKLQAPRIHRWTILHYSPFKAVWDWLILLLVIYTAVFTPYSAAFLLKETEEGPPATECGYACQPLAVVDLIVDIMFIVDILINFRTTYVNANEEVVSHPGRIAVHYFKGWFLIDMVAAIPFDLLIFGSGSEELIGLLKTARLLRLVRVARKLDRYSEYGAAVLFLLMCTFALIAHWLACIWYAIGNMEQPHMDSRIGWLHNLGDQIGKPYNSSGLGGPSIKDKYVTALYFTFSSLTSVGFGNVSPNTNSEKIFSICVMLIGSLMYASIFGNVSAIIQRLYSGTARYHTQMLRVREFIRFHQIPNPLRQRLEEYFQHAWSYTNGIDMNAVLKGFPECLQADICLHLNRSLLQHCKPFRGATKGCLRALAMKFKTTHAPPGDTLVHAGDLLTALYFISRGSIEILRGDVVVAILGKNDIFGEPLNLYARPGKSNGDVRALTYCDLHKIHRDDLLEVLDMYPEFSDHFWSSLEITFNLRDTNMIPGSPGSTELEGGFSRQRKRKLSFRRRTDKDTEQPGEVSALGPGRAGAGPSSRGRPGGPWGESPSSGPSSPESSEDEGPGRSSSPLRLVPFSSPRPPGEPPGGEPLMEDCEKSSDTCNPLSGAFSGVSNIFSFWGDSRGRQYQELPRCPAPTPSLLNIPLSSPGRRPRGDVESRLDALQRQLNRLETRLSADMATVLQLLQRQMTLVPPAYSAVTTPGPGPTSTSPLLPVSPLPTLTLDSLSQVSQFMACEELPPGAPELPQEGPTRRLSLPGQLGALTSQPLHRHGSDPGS
Compound,EC50 (Motilin receptor [1]),IC50 (Cytochrome P450 3A4 [2]),IC50 (Cytochrome P450 3A4 [3]),CL (Liver microsomes [4]),CL (Liver microsomes [5]),further results
C[C@@H]1CN(Cc2ccc(-n3ccnc3C(=O)N3CCC(Nc4cccc(F)c4)CC3)cc2)C[C@H](C)N1,0.0158 µM,58 µM,46 µM,3.4 mL/min/g,4.1 mL/min/g,IC50 (Cytochrome P450 1A2): 74 µM; IC50 (Cytochrome P450 2C9): > 100 µM; IC50 (Cytochrome P450 2C19): > 100 µM; IC50 (Cytochrome P450 2D6): 29 µM; EC50 [6]: 0.501 µM; logD [7]: 0.82; clearance [8]: 3.66 L/h/kg; bioavailability [9]: 17%; Emax at 3 µM (Stomach [10]): 224%; Emax at 0.3 µM (Stomach [11]): 73%; Emax at 1.5 µM (Stomach [12]): 302%
C[C@@H]1CN(Cc2ccc(-c3ccccc3C(=O)N3CCC(Nc4ccccc4)CC3)cc2)C[C@H](C)N1,0.00501 µM,12 µM,17 µM,7 mL/min/g,20 mL/min/g,–
C[C@@H]1CN(Cc2ccc(-c3ccccc3C(=O)N3CCC(NC(=O)c4ccc(F)cc4)CC3)cc2)C[C@H](C)N1,> 10 µM,–,–,–,–,–
C[C@@H]1CN(Cc2ccc(-c3ccccc3CN(C)C(=O)COc3ccccc3)cc2)C[C@H](C)N1,0.0794 µM,7 µM,24 µM,4.9 mL/min/g,9.5 mL/min/g,–
COCCCN(Cc1ccccc1-c1ccc(CN2CCNCC2)cc1)C(=O)COc1ccccc1,0.398 µM,–,–,–,–,–
C[C@@H]1CN(Cc2ccc(-c3cccnc3C(=O)N3CCC(Nc4cccc(C#N)c4)CC3)cc2)C[C@H](C)N1,0.02 µM,–,–,3.5 mL/min/g,4.6 mL/min/g,–
C[C@@H]1CN(Cc2cnc(-c3ccccc3C(=O)N3CCC(Nc4ccc(F)cc4)CC3)s2)C[C@H](C)N1,0.398 µM,–,–,–,–,–
C[C@@H]1CN(Cc2ccc(-c3ccccc3CN(C)C(=O)CS(=O)(=O)c3ccccc3)cc2)C[C@H](C)N1,0.01 µM,3 µM,8.9 µM,6.8 mL/min/g,4.3 mL/min/g,–
C[C@@H]1CN(Cc2ccc(-c3cccnc3C(=O)N3CCC(Nc4ccc(F)cc4)CC3)cc2F)C[C@H](C)N1,0.00398 µM,–,–,5.5 mL/min/g,6.5 mL/min/g,–
C[C@@H]1CN(Cc2ccc(-c3cccnc3C(=O)N3CCC(Nc4ccccc4F)CC3)cc2)C[C@H](C)N1,0.0501 µM,–,–,–,–,–
C[C@@H]1CN(Cc2ccc(-c3cccnc3C(=O)N3CCC(Nc4ccc(C(N)=O)cc4)CC3)cc2)C[C@H](C)N1,2.51 µM,–,–,–,–,–
C[C@@H]1CN(Cc2ccc(-c3cccnc3C(=O)N3CCC(Nc4ccc(F)cc4)CC3)cc2)C[C@H](C)N1.Cl,–,–,–,–,–,solubility [13]: ≥ 1 mg/mL
C[C@@H]1CN(Cc2ccc(-c3cccnc3C(=O)N3CCC(Cc4ccc(F)cc4)CC3)cc2)C[C@H](C)N1,0.01 µM,13 µM,5.6 µM,16 mL/min/g,16 mL/min/g,–
C[C@@H]1CN(Cc2ccc(-c3cccnc3C(=O)N3CCC(Nc4cccc(F)c4)CC3)cc2)C[C@H](C)N1,0.00631 µM,–,–,4.4 mL/min/g,6.5 mL/min/g,–
C[C@@H]1CN(Cc2ccc(-c3ccccc3C(=O)N3CCC(Nc4ccc(Cl)cc4)CC3)cc2)C[C@H](C)N1,0.0501 µM,5.2 µM,3.5 µM,8 mL/min/g,33 mL/min/g,–
COc1ccc(NC2CCN(C(=O)c3ncccc3-c3ccc(CN4C[C@@H](C)N[C@@H](C)C4)cc3)CC2)cc1,1 µM,–,–,–,–,–
C[C@@H]1CN(Cc2ccc(-c3ccccc3C(=O)N3CCC(Nc4ccc(F)cc4)CC3)nc2)C[C@H](C)N1,> 10 µM,–,–,–,–,–
C[C@@H]1CN(Cc2ccc(-c3cccnc3C(=O)N3CCC(Nc4ccc(F)cc4)CC3)cc2)C[C@H](C)N1,0.02 µM,> 100 µM,> 100 µM,2.6 mL/min/g,2.8 mL/min/g,IC50 (Cytochrome P450 1A2): > 100 µM; IC50 (Cytochrome P450 2C9): > 100 µM; IC50 (Cytochrome P450 2C19): > 100 µM; IC50 (Cytochrome P450 2D6): 15 µM; IC50 [14]: > 31.6 µM; EC50 [6]: 0.1 µM; logD [7]: 0.72; clearance [8]: 3.18 L/h/kg; bioavailability [9]: 13%; clearance [15]: 1.14 L/h/kg; bioavailability [16]: 58%; Emax at 10 µM (Stomach [17]): 486%; Emax at 3 µM (Stomach [10]): 343%; Emax at 1 µM (Stomach [18]): 299%; Emax at 0.3 µM (Stomach [11]): 168%
C[C@@H]1CN(Cc2ccc(-c3ccccc3CN(C)C(=O)CSc3ccccc3)cc2)C[C@H](C)N1,0.00316 µM,–,–,–,–,–
CC(C)CCC(=O)N(C)Cc1ccccc1-c1ccc(CN2C[C@@H](C)N[C@@H](C)C2)cc1,0.251 µM,–,–,–,–,–

Compound,EC50 (Motilin receptor [1]),IC50 (Cytochrome P450 3A4 [2]),IC50 (Cytochrome P450 3A4 [3]),CL (Liver microsomes [4]),CL (Liver microsomes [5]),further results
C[C@@H]1CN(Cc2ccc(-c3ccccc3CN(C)C(=O)Cc3ccc(F)cc3)cc2)C[C@H](C)N1,0.0501 µM,–,–,–,–,–
C[C@@H]1CN(Cc2ccc(-c3cccnc3C(=O)N3CCC(Nc4cccc(F)c4)CC3)cc2F)C[C@H](C)N1,0.01 µM,–,–,9.4 mL/min/g,12 mL/min/g,–
Cc1cc(CC(=O)N(C)Cc2ccccc2-c2ccc(CN3C[C@@H](C)N[C@@H](C)C3)cc2)on1,1 µM,40 µM,> 100 µM,2.4 mL/min/g,2.9 mL/min/g,–
C[C@@H]1CN(Cc2ccc(-c3ccccc3C(=O)N3CCC(C(=O)c4ccc(F)cc4)CC3)cc2)C[C@H](C)N1,0.0631 µM,4.8 µM,3.6 µM,–,–,–
C[C@@H]1CN(Cc2ccc(-c3ccccc3CN(C)C(=O)COc3ccc(F)cc3)cc2)C[C@H](C)N1,0.0316 µM,6 µM,7.3 µM,–,–,–
C[C@@H]1CN(Cc2ccc(-c3ccccc3CN(C)C(=O)Cc3cccc(Cl)c3)cc2)C[C@H](C)N1,0.0794 µM,1.4 µM,1.5 µM,20 mL/min/g,17 mL/min/g,–
C[C@@H]1CN(Cc2ccc(-c3ccccc3C(=O)N3CCC(Nc4ccc(F)cc4)CC3)cc2)C[C@H](C)N1,0.00251 µM,–,–,–,–,–
CCN(CCc1ccccc1)C(=O)c1ccccc1-c1ccc(CN2C[C@@H](C)N[C@@H](C)C2)cc1,0.00794 µM,0.9 µM,1.5 µM,40 mL/min/g,26 mL/min/g,–
C[C@@H]1CN(Cc2ccc(-c3cccnc3C(=O)N3CCC(Nc4ccc(F)c(F)c4)CC3)cc2)C[C@H](C)N1,0.002 µM,–,–,7 mL/min/g,5.9 mL/min/g,–
C[C@@H]1CN(Cc2ccc(-c3cccnc3C(=O)N3CCC(Nc4ccccc4C#N)CC3)cc2)C[C@H](C)N1,0.794 µM,–,–,–,–,–
CC[C@H]1OC(=O)[C@H](C)[C@@H](O[C@H]2C[C@@](C)(OC)[C@@H](O)[C@H](C)O2)[C@H](C)[C@@H](O[C@@H]2O[C@H](C)C[C@H](N(C)C)[C@H]2O)[C@](C)(O)C[C@@H](C)C(=O)[C@H](C)[C@@H](O)[C@]1(C)O [ERYTHROMYCIN],–,–,–,–,–,Emax at 10 µM (Stomach [17]): 368%; Emax at 3 µM (Stomach [10]): 490%; Emax at 1 µM (Stomach [18]): 189%; Emax at 0.3 µM (Stomach [11]): 69%
C[C@@H]1CN(Cc2ccc(-c3ccccc3C(=O)N3CCC(Cc4ccc(F)cc4)CC3)cc2)C[C@H](C)N1,0.01 µM,0.6 µM,0.5 µM,29 mL/min/g,7 mL/min/g,–
COc1cccc(CCN(Cc2ccccc2-c2ccc(CN3C[C@@H](C)N[C@@H](C)C3)cc2)C(=O)NC2CCCCC2)c1,0.0501 µM,0.2 µM,0.4 µM,> 50 mL/min/g,23 mL/min/g,EC50 (Motilin receptor [19]): 0.01 µM
C[C@@H]1CN(Cc2ccc(-c3cccnc3C(=O)N3CCC(Nc4ccc(C#N)cc4)CC3)cc2)C[C@H](C)N1,0.631 µM,–,–,–,–,–
COc1cc(-c2cccnc2C(=O)N2CCC(Nc3ccc(F)cc3)CC2)ccc1CN1C[C@@H](C)N[C@@H](C)C1,0.00501 µM,–,–,5.3 mL/min/g,5.9 mL/min/g,–
C[C@@H]1CN(Cc2ccc(-n3ccnc3C(=O)N3CCC(Nc4cccc(F)c4)CC3)cc2)C[C@H](C)N1.Cl,–,–,–,–,–,solubility [13]: ≥ 0.5 mg/mL
C[C@@H]1CN(Cc2ccc(-c3ccccc3C(=O)N3CCC(Oc4ccc(F)cc4)CC3)cc2)C[C@H](C)N1,0.0631 µM,–,–,–,–,–
C[C@@H]1CN(Cc2ccc(N3CCCC3C(=O)N3CCC(Nc4cccc(F)c4)CC3)cc2)C[C@H](C)N1 (some centres undefined),2.51 µM,–,–,–,–,–
Cc1ccc(S(=O)(=O)NCC(=O)N(C)Cc2ccccc2-c2ccc(CN3C[C@@H](C)N[C@@H](C)C3)cc2)cc1,0.02 µM,–,–,–,–,–
COc1cccc(CCN(Cc2ccccc2-c2ccc(CN3CCNCC3)cc2)C(=O)COc2ccccc2)c1,0.251 µM,–,–,–,–,–
